Shown are actives, neighbours in structure and some others; about 1.5% of the full set was active somewhere.
TbHK1 inh – Trypanosoma brucei hexokinase 1 inhibitors, primary screen, biochemical, G6PDH-coupled NADH absorbance, MLSCN library; AID 1430, 2008; inhibition, % at 10 µM; hit rate 0.11% among 220,000; hexokinase 1 [Trypanosoma brucei]; recombinant TbHK1, G6PDH-coupled NADH A340;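 active = inhibition of 50% or more in the single-dose primary screen; inactive = inhibition below 50%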
TNF necrop inh – inhibitors of TNF-alpha triggered necroptosis, primary screen, cell-based, Jurkat FADD-/-, single concentration; Jurkat FADD-/- TNF necroptosis rescue, ATP luminescence, 24 h; 0 = TNF only, 100 = no-TNF cells; activation (protection from cell death), % at 10 µM; hit rate 0.068% among 220,000;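 active = activation, meaning protection from cell death, of at least 50% relative to plate controls; inactive = activation below 50%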;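 also: necroptosis triggered by 40 ng/mL TNF-alpha added together with compound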
S1P4 antagonist – S1P4 receptor antagonists, primary screen, cell-based | inhibition, % at 4.98 µM | Sphingosine 1-phosphate receptor 4 (Homo sapiens), O95977 | S1P4-expressing cells, antagonist mode, reporter read-out | hit rate 0.26% among 220,000; in the data active = inhibition above about 29%;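 also: 0% = wells stimulated with agonist and 100% = vehicle wells without agonist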
Target sequence (O95977 whole entry, looked up): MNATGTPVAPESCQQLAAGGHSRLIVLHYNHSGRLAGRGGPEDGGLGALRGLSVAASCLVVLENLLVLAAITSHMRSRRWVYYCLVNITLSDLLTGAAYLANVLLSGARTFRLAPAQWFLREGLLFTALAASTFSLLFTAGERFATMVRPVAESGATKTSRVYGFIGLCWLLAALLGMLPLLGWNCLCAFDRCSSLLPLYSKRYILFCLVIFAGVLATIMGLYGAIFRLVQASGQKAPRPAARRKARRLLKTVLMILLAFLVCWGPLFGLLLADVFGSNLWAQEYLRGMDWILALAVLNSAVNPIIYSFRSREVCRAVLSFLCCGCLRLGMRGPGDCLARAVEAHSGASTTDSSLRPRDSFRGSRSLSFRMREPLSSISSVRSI
L929 necroptosis – inhibitors of zVAD-triggered necroptosis, primary screen, L929 cells. viability rescue, % at 10 µM. L929 zVAD necroptosis rescue, ATP luminescence, 24 h; with zVAD 60 µM. hit rate 0.38% among 220,000;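 active = activation, scaled between plate controls, above about 75%, limit read from the data; inactive = activation under that limit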;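 also: 0% = zVAD with DMSO and 100% = DMSO alone without zVAD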
Dynein transport – inhibitors of GR-EGFP nuclear translocation, primary screen, dynein cargo transport inhibitor project, imaging, high-content, 3617.4 mouse cells. hit rate 0.47% among 220,000. z-score, hits read low. AID 1381, 2008. test concentration mostly 20 µM; stimulated with dexamethasone, 1 µM; active compounds read low;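 active = plate z-score of nuclear minus cytoplasmic receptor signal below a set negative limit, without overly bright fluorescence or cell loss, cut at about -3.5 in these data, passing the limit was not always enough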;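 also: z-score of nuclear minus cytoplasmic ring GR-EGFP intensity difference per well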
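Buffer or medium: Induction medium lacking tetracycline, stripped serum | Also added: Dexamethasone agonist, 1.0 µM final, for 30 min | Timing: 48 h induction, 1 h compound, 30 min dex at 37 °C | Detection: Formaldehyde fixation, Hoechst nuclear stain, 10x automated fluorescence imaging | Measure: Nuclear versus cytoplasmic GR-EGFP signal, averaged per well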
S1P4 ag – S1P4 receptor agonists, primary screen, cell-based; activation, % at 4.98 µM; hit rate 0.35% among 220,000; AID 1509, 2009; S1P4-expressing cell line, agonist reporter assay; Sphingosine 1-phosphate receptor 4 (Homo sapiens), O95977; in the data active = activation above about 11%;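 also: 0% = DMSO vehicle and 100% = reference agonist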
zVAD necrop conf – inhibitors of zVAD-triggered necroptosis in L929, confirmation, L929 cells, duplicate runs; shares compounds with L929 necroptosis; L929 zVAD-induced necroptosis rescue, ATP luminescence, 24 h; hit rate 16% among 760; activation (protection from necroptosis), % at 10 µM; AID 463117, 2010;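 active = mean protection from necroptosis of at least 50% over duplicate tests; inactive = mean protection below 50%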;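 also: 0% = cells with zVAD alone and 100% = vehicle cells without zVAD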
* = called active by the depositor; . = no result shown.

SMILES	TbHK1 inh	TNF necrop inh	S1P4 antagonist	L929 necroptosis	Dynein transport	S1P4 ag	zVAD necrop conf
COc1cc(/C=N/Nc2nc3ccccc3s2)ccc1OC(=O)c1ccccc1F	-25	31	-9	75*	-1.2	1	75*
CN(C)CCCNS(=O)(=O)c1ccc(Cl)s1	6	0	-7	0	0.2	-1	.
CC(C)(C)c1ccc(NC(=O)COC(=O)C2(C)CC2(Cl)Cl)cc1 (configuration not stated)	-2	4	-9	77*	-0.28	0	2
S=C(Nc1ccc(Cl)cc1)c1nc2ccccc2s1	-5	-1	1	0	-0.075	2	.
CC(C)(C)Sc1ccc([N+](=O)[O-])cc1C(=O)Nc1ccncc1	-1	0	-19	-1	-0.21	1	.
CC1CC(C)CN(c2ccc([N+](=O)[O-])cc2-c2nn[nH]n2)C1 (configuration not stated)	-8	2	-15	0	0.023	-3	.
O=C(Nc1ccc(Cl)c(Cl)c1)c1cccc(S(=O)(=O)NCc2cccnc2)c1	0	-5	-10	77*	-1	0	2
c1ccc(-n2cnc3cc(NCc4cccs4)ccc32)cc1	3	-7	-4	85*	1.3	-2	45
CCCC12CN3CC(C)(CN(C1)C3c1cccs1)C2=O (configuration not stated)	-2	1	-3	1	0.64	1	.
CN1CCCN(S(=O)(=O)c2ccc(Cl)c(Cl)c2)CC1	-2	2	-19	1	-0.85	-2	.
Cc1ccc2c(c1)N(C(=O)NC1CCCCC1)C(C)(C)CC2C (configuration not stated)	-9	16	2	82*	-0.83	-1	81*
C=CCn1c(SCC(=O)N2CCc3ccccc3C2)nc2sc(C)c(C)c2c1=O	-4	3	-2	0	0.19	-2	.
COc1ccc(C(=O)OCC(=O)NC(=O)NC2CCCC2)c(O)c1	9	1	-3	77*	0.013	1	10
COc1cccc2cc(C(=O)c3ccc([N+](=O)[O-])cc3)oc12	-9	4	-12	68	-0.11	-1	.
COc1cc(/C=N/Nc2ccc(C(F)(F)F)cn2)ccc1O	-30	45	11	79*	0.53	1	93*
COc1ccc(C(O)C(CN2CCOCC2)c2ccccc2)cc1F (configuration not stated)	1	-1	2	0	3.4	2	.
COc1cc(CO)ccc1OCC(=O)Nc1ccc(Br)cc1	-2	1	-19	76*	-0.79	1	0
CCN(CC)CCCNc1oc(-c2ccccc2[N+](=O)[O-])nc1C#N	4	0	3	0	0.42	1	.
CCC(=O)Nc1ccc2c(c1)ncn2-c1ccc(C)cc1	0	3	11	84*	0.55	0	36
Brc1ccc(COn2ccnc2)cc1	6	61*	1	91*	1.1	0	75*
Oc1ccc(-c2csc(Nc3ncccn3)n2)cc1	-6	16	-15	78*	0.45	1	75*
Cc1nc(-c2ccccc2)sc1-c1ccn[nH]1	-28	10	-14	80*	-0.65	1	40
CCCc1nc2c(sc3nc4c(cc32)COC(C)(C)C4)c(=O)o1	-3	-2	-16	4	-0.32	0	.
CCN(C(=O)c1cnc(OC)cc1C(F)(F)F)c1ccc(Cl)cc1	-9	12	9	0	0.36	1	.
O=C(O)C1CC=CCC1C(=O)NC1CCCCC1 (configuration not stated)	3	1	5	7	-0.12	0	.
SMILES	TbHK1 inh	TNF necrop inh	S1P4 antagonist	L929 necroptosis	Dynein transport	S1P4 ag	zVAD necrop conf
O=C(Nc1ccc(-c2csc(Nc3ccccc3)n2)cc1)c1cccc(C(F)(F)F)c1	-9	6	.	60	0.035	.	.
CCN1CCN(C(=O)C(N)Cc2ccccc2)CC1 (configuration not stated)	-3	1	-7	5	-0.52	1	.
COc1cc(CCc2ccc3c(c2)OCO3)oc(=O)c1	-8	-1	.	1	0.0075	.	.
COc1cc(OC)cc(C(=O)Oc2ccc(/C=N/Nc3nc4ccccc4s3)cc2OC)c1	-29	3	-12	77*	0.14	-1	5
O=C(Nc1nccs1)c1ccc(N2C(=O)C3CCCCC3C2=O)cc1 (configuration not stated)	-5	3	-18	1	-0.6	3	.
COc1ccc2nc(NC(=O)C3CCN(S(=O)(=O)c4cccnc4)CC3)sc2c1	-9	0	10	88*	1.8	-1	5
S=C(NCC1CCCO1)N1CCN(Cc2ccccc2Cl)CC1 (configuration not stated)	-1	1	-12	19	-0.71	2	.
O=C(Nc1ccc(-c2csc(Nc3ccc(Cl)cc3)n2)cc1)c1cccc(C(F)(F)F)c1	-34	8	.	82*	-0.77	.	39
Cc1occc1C(=O)NCCCCNC(=O)c1ccoc1C	6	0	9	0	-0.12	-2	.
COc1ccc(-c2nnc(Nc3ccc(CC(N)=O)cc3)c3ccccc23)cc1	-12	-5	2	41	1	1	.
O=C(NCCCn1ccnc1)c1cc(-c2cccs2)on1	4	-9	11	76*	0.084	0	4
Cc1ccc2nc(NC(=O)C3CCN(S(=O)(=O)c4cccnc4)CC3)sc2c1	-18	-2	5	80*	0.99	-2	5
COc1ccccc1/C=C/C=c1\sc2nc(=O)c(Cc3ccccc3)nn2c1=O	6	-2	2	0	-1.1	1	.
Cc1cc(C(=O)COc2cccc(-n3cnnn3)c2)c(C)n1-c1ccccc1	-9	-7	-11	81*	0.44	3	36
C=CCc1c(C)[nH]c2c(OC)cccc2c1=S	3	0	-19	1	-0.55	-1	.
COc1ccc(Nc2nc(N)nc(CCl)n2)cc1	2	-28	-2	-2	-1.3	-1	.
COc1cc(/C=N/Nc2nc3ccccc3s2)cc([N+](=O)[O-])c1O	-92	25	8	76*	-0.29	0	1
O=c1oc2ccccc2n1CSC1=NCCS1	12	61*	7	101*	-0.64	-1	1
CC1=NN(c2ccccc2)C(=O)/C1=C\c1cc(C)n(-c2ccccc2)c1C	-11	3	-19	88*	0.33	-1	2
CO/N=C(\C(=O)O)c1csc(NN=C(C)C)n1	4	-1	6	0	1.7	-1	.
Nc1ccccc1Nc1cc(-c2ccccc2)[nH]n1	6	-13	-11	91*	-2	0	89*
CC(=O)N1N=C(c2ccc(C)cc2)OC1c1cccnc1 (configuration not stated)	-2	0	-5	1	-0.62	0	.
Cc1nc2ncccn2c1-c1csc(Nc2ccc(O)cc2)n1	-5	-9	-15	88*	2	2	1

From PubChem BioAssay
